Source: PubChem BioAssay (several laboratories)
This is a sample that favours compounds with a hit; in the whole collection about 5.7% have one here.
SKKanGAS inh: blocks kanamycin growth of S. pyogenes SKKanGAS strain; BacTiter-Glo, 6 h; actives 1.3% (n = 300,000); inhibition, % at 7.5 µM; AID 1662;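 active means mean replicate score, as percent of positive control median, at least 50; inconclusive means mean below 50 but one replicate at or above 50; inactive means mean and every replicate below 50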;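 further: strain carries kanamycin resistance gene driven by streptokinase promoter and grows in 40 µg/ml kanamycin; loss of luminescence reflects streptokinase promoter inhibition or plain growth inhibition; 0% = median of DMSO wells and 100% = positive control at its reference dose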
Beta cell apopt: blocks beta cell apoptosis. actives 0.8% (n = 300,000). INS-1E cytokine-induced death, ATP luminescence, 48 h; percent of positive-control rescue, neutral wells zero. protection from apoptosis, % (no concentration beside the values);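 active means Every replicate reaches about 75%, or at least half do and their mean reaches it too, limit read from the data; inconclusive means At least half of replicates reach the limit but their mean does not; inactive means Under half of replicates reach the limit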;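 further: 0% = cytokine-treated negative control wells and 100% = positive control rescue; higher means more ATP so stronger rescue from cytokine killing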
Mdm2-MdmX inh: disrupts the human Mdm2-MdmX interaction; O15151+Q00987; SaOS-2 split-luciferase Mdm2/MdmX complementation, luminescence; inhibition, % at 8 µM; actives 3% (n = 330,000);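 active means inhibition of at least 50% at 8 µM in the primary screen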
Calb FLC: C. albicans growth modulation with fluconazole; C. albicans CaCi-2 (fluconazole-resistant clinical isolate) + fluconazole, Alamar Blue growth, 48 h; growth inhibition, % (no concentration beside the values); actives 0.57% (n = 300,000);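 active means growth inhibition above about 58% in most replicates, limit read from the data, passing the limit was not always enough; inconclusive means exactly half the replicates above a set limit; inactive means most replicates below a set limit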;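 further: all wells also contain fluconazole at 8 µg/ml as a sub-toxic cotreatment; 0% = median of DMSO wells and 100% = median of geldanamycin control wells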
T cruzi inh: blocks replication of Trypanosoma cruzi; actives 1.4% (n = 300,000); T. cruzi beta-gal in NIH3T3, luminescence, 90 h; inhibition, % (no concentration beside the values);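 active means mean inhibition across valid replicates above about 55%, limit read from the data; inconclusive means mean below that limit but half or more replicates reach it; inactive means mean below it, under half of replicates reach it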;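 further: signal also drops with host cell toxicity which is not excluded here; 0% = plate median of DMSO wells and 100% = zero luminescence signal; higher percent means less beta-gal luminescence so fewer parasites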
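Test system: β-gal T. cruzi (Tulahuen C4) inside NIH/3T3 cells / Quantity: 5,000 cells/well / Measured by: luminescence from GalScreen with 0.05% NP40, read after 60 min / Medium: DMEM plus 2% FBS / Measure: parasite load inhibition, % / Reagent: Tulahuen C4 trypomastigotes, 5000/well / Schedule: co-culture of at least 90 h after 3 h attachment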
CSC inhib: cancer stem cell inhibition; AID 2717; cancer stem cell-like cells viability, luminescence; inhibition, % at 7.5 µM; actives 1.1% (n = 300,000); in the data active means inhibition above about 75%; inconclusive means no clear call, values can overlap the other calls; tested in HMLE shEcad cells
The depositor's hits bear a star.

How did Cc1ccc(C(=O)NC(=S)NNC(=O)c2ccc([N+](=O)[O-])cc2)cc1 do in these assays?
SKKanGAS inh: 80*; Beta cell apopt: 1; Mdm2-MdmX inh: 25; Calb FLC: 2; T cruzi inh: 11; CSC inhib: -6

What do the screens show for `CCOC(=O)CNC(c1ccccc1)c1cc(Br)ccc1NC(=O)CCN1CCOCC1` (configuration not stated)?
SKKanGAS inh: -6; Beta cell apopt: -11; Mdm2-MdmX inh: 48; Calb FLC: 111*; T cruzi inh: inconclusive; CSC inhib: 15

How did COC1CCN(C(=O)c2ccc(OC3CCN(CCc4ccccc4)CC3)cc2)CC1 do in these assays?
SKKanGAS inh: -1; Mdm2-MdmX inh: -10; Calb FLC: 9; T cruzi inh: -37; CSC inhib: -5

What do the screens show for `COc1ccc(NC(=O)c2cc3ccccc3oc2=O)c(OC)c1`?
SKKanGAS inh: -4; Beta cell apopt: -3; Mdm2-MdmX inh: -10; Calb FLC: 13; T cruzi inh: 1; CSC inhib: 8

Results for Clc1ccc(OCCOCCN2CCCCC2)c(Br)c1 ?
SKKanGAS inh: 1; Beta cell apopt: 2; Mdm2-MdmX inh: -10; Calb FLC: 24; T cruzi inh: 59*; CSC inhib: 25

What do the screens show for `O=c1[nH]c(CSc2ncnc3sccc23)nc2ccccc12`?
SKKanGAS inh: 67*; Beta cell apopt: -5; Mdm2-MdmX inh: 5; Calb FLC: -10; T cruzi inh: -1; CSC inhib: 5

How did CN(C)S(=O)(=O)c1ccc(Nc2nc(C3CC3)nc3c2nnn3Cc2ccccc2Cl)cc1 do in these assays?
SKKanGAS inh: 22; Beta cell apopt: 88*; Mdm2-MdmX inh: 19; Calb FLC: 3; T cruzi inh: 53

Results for Cc1ccc(Nc2cc(C)c3ccc(O)cc3n2)cc1C ?
SKKanGAS inh: -5; Beta cell apopt: 0; Mdm2-MdmX inh: -2; Calb FLC: 12; T cruzi inh: 27; CSC inhib: 86*

Results for CN1CC(c2ccc(Cl)c(Cl)c2)[C@@]2(COc3ccccc3C2=O)[C@@]12C(=O)Nc1ccccc12 (some centres not stated) ?
SKKanGAS inh: 79*; Beta cell apopt: 17; Mdm2-MdmX inh: 35; Calb FLC: -10; T cruzi inh: 49; CSC inhib: -11

Results for O=C(Nc1nnc(Cc2ccccc2)s1)c1cccs1 ?
SKKanGAS inh: 8; Beta cell apopt: 3; Mdm2-MdmX inh: -20; Calb FLC: -1; T cruzi inh: -15; CSC inhib: 21

How did O=S(=O)(NC1C2CC3CC(C2)CC1C3)c1ccccc1 (configuration not stated) do in these assays?
Beta cell apopt: 0; Mdm2-MdmX inh: 13

What do the screens show for `COc1ccc(S(=O)(=O)NC(C)C(=O)NCc2ccccn2)cc1OC` (configuration not stated)?
SKKanGAS inh: 3; Beta cell apopt: -1; Mdm2-MdmX inh: -4; Calb FLC: 8; T cruzi inh: -5; CSC inhib: -13

Results for COc1ccc2cc(CN(Cc3ccco3)Cc3nnnn3C3CCCCC3)c(=O)[nH]c2c1 ?
SKKanGAS inh: 6; Beta cell apopt: -18; Mdm2-MdmX inh: 20; Calb FLC: -17; T cruzi inh: 2; CSC inhib: -3

Results for Cc1cccc(NC(=O)/C(=C\c2ccc([N+](=O)[O-])o2)NC(=O)c2ccc(Cl)cc2)c1 ?
Beta cell apopt: -3; CSC inhib: 4

Results for CCOc1ccc(NC(=O)C(C)Oc2ccccc2C(=O)Nc2ccc(C)c(Cl)c2)cc1 (configuration not stated) ?
SKKanGAS inh: 27; Beta cell apopt: 3; Mdm2-MdmX inh: 39; Calb FLC: 22; T cruzi inh: 72*; CSC inhib: 56

Results for CCNC(=S)NNC(=O)c1nn(C)c(C)c1Cl ?
SKKanGAS inh: 2; Beta cell apopt: -2; Mdm2-MdmX inh: 6; Calb FLC: 119*; T cruzi inh: -2; CSC inhib: 6

Results for CCN1CCN(C(=O)c2cc(=O)c3cc(C)ccc3o2)CC1 ?
SKKanGAS inh: -1; Beta cell apopt: -3; Mdm2-MdmX inh: -14; Calb FLC: 1; T cruzi inh: -3; CSC inhib: -6
